Data on seven compounds can be found in ChEMBL document CHEMBL2331489, “Novel cinnoline-based inhibitors of LRRK2 kinase activity” (Bioorg Med Chem Lett, 2013).

Series [1] addresses T1, Serine/threonine-protein kinase 3 (Homo sapiens) (UniProt Q13188).
T1 sequence (whole entry): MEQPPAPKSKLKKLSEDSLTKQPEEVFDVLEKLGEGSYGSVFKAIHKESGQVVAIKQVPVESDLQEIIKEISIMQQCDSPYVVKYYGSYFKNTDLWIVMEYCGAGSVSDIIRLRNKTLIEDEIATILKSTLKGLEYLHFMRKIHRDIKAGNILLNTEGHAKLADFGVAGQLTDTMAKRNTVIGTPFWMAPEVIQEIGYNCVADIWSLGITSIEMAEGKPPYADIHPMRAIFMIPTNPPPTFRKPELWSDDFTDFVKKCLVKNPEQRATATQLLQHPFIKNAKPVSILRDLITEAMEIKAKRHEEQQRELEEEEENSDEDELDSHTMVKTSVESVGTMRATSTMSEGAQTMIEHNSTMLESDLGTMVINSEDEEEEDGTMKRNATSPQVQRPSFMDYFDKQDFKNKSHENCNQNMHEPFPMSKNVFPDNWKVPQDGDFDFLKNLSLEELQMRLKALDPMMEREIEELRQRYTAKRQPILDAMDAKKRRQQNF
The experiment in a line: Inhibition of STK3 (unknown origin) at 10 uM relative to control.

Series [2] can be described thus: Ratio of drug level in brain to plasma in Mdr1(a/b) knock out and P-gp competent FVB mouse at 1 mg/kg, iv at 5 mins. Particulars: read-out: BPR. More on the design: dose 1 mg/kg, route intravenous. In kind it is ADME, organism-based. A digest of the protocol:
(§1)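 FVB mice, both Mdr1a/b (-/-) and P-gp-competent wild-type, were given a single 1 mg/kg IV dose. Brain and plasma concentrations were measured 5 min after dosing. Brain uptake was expressed as the brain-to-plasma concentration ratio (Kp). In vivo P-gp efflux was assessed by comparing the knockout and wild-type strains.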

Series [3] concerns the target Macrophage colony-stimulating factor 1 receptor (Homo sapiens, UniProt P07333). In words: Inhibition of CSF1R (unknown origin) by TR-FRET assay in presence of ATP. In general terms: In TR-FRET formats the signal depends on donor and acceptor labels being close together.
For series [4], the target named is Protein kinase C beta type (Homo sapiens) (UniProt P05771). In words: Inhibition of PRKCbeta1 (unknown origin) at 10 uM relative to control.
Protein kinase C beta type (Homo sapiens), sequence (P05771 2-671 limits assumed): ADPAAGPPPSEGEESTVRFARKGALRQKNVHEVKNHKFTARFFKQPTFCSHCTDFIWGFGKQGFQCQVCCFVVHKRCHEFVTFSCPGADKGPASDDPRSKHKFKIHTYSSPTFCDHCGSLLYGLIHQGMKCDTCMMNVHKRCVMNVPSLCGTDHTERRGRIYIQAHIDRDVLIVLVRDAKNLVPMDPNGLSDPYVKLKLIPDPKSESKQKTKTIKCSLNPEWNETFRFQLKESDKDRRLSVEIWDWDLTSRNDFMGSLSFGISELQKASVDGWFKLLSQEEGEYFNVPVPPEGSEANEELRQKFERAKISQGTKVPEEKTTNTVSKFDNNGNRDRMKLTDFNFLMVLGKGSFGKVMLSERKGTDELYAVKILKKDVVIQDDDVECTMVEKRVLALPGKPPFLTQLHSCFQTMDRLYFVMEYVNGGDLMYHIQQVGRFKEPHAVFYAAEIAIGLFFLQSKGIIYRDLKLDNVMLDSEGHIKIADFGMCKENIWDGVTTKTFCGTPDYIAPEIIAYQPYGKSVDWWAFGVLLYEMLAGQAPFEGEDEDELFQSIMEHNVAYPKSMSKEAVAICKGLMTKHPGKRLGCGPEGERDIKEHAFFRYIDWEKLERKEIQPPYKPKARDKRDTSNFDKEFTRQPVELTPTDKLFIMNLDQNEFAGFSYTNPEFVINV
Series [5] addresses Platelet-derived growth factor receptor alpha (Homo sapiens, UniProt P16234). In words: Inhibition of PDGFRalpha (unknown origin) by TR-FRET assay in presence of ATP.
Series [6] concerns the target T2, Leucine-rich repeat serine/threonine-protein kinase 2 (Homo sapiens, UniProt Q5S007, G2019S). The experiment in a line: Inhibition of GST-tagged LRRK2 G2019S mutant (970 to 2527 amino acid residues) (unknown origin) assessed as inhibition of biotinylated-LRRKtide phosphorylation by HTRF assay in presence of ATP.
For a further series, the system named is Brain. In words: Drug uptake in Mdr1(a/b) knock out and P-gp competent FVB mouse brain at 1 mg/kg, iv at 5 mins. The series is classed as ADME, organism-based. More on the design: dose 1 mg/kg, route intravenous. Particulars: in vivo. A digest of the protocol:
as §1

The target of series [7] is ATP-dependent translocase ABCB1 (Homo sapiens, UniProt P08183). In words: Inhibition of MDR1 (unknown origin) transfected in MDCK cells. In kind it is cell-based.
The target in series [8] is Mitogen-activated protein kinase 1 (Homo sapiens) (UniProt P28482). The experiment in a line: Inhibition of MAPK1 (unknown origin) at 10 uM relative to control.
Mitogen-activated protein kinase 1 (Homo sapiens), sequence (P28482 whole entry): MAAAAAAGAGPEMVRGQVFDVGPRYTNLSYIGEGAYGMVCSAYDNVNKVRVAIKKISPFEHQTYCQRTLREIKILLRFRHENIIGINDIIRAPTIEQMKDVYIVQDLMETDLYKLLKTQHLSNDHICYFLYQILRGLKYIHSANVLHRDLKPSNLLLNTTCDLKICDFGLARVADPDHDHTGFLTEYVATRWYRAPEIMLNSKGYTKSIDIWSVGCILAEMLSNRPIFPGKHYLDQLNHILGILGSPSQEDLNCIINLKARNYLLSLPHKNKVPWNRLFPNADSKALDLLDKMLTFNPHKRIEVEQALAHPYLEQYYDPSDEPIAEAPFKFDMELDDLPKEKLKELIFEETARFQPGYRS
A further series has as its system Mus musculus. The experiment in a line: Inhibition of P-gp in Mdr1(a/b) knock out and P-gp competent FVB mouse at 1 mg/kg, iv. More on the design: dose 1 mg/kg. The series is classed as functional, organism-based. In short, it runs like this:
as §1

Series [9] addresses T2, Leucine-rich repeat serine/threonine-protein kinase 2. In words: Inhibition of LRRK2 G2019S mutant (unknown origin) transfected in HEK293 cells assessed as inhibition of S935 phosphorylation. In kind it is cell-based.
Series [10] has as its target Leucine-rich repeat serine/threonine-protein kinase 2 (Homo sapiens, UniProt Q5S007). In words: Inhibition of wild type GST-tagged LRRK2 (970 to 2527 amino acid residues) (unknown origin) assessed as inhibition of biotinylated-LRRKtide phosphorylation by HTRF assay in presence of ATP.

Activity calls are given as the source filed them. No cut-off for these calls is given here.

Leucine-rich repeat serine/threonine-protein kinase 2 (Homo sapiens, UniProt Q5S007), sequence (Q5S007 whole entry, the tested form may be a part): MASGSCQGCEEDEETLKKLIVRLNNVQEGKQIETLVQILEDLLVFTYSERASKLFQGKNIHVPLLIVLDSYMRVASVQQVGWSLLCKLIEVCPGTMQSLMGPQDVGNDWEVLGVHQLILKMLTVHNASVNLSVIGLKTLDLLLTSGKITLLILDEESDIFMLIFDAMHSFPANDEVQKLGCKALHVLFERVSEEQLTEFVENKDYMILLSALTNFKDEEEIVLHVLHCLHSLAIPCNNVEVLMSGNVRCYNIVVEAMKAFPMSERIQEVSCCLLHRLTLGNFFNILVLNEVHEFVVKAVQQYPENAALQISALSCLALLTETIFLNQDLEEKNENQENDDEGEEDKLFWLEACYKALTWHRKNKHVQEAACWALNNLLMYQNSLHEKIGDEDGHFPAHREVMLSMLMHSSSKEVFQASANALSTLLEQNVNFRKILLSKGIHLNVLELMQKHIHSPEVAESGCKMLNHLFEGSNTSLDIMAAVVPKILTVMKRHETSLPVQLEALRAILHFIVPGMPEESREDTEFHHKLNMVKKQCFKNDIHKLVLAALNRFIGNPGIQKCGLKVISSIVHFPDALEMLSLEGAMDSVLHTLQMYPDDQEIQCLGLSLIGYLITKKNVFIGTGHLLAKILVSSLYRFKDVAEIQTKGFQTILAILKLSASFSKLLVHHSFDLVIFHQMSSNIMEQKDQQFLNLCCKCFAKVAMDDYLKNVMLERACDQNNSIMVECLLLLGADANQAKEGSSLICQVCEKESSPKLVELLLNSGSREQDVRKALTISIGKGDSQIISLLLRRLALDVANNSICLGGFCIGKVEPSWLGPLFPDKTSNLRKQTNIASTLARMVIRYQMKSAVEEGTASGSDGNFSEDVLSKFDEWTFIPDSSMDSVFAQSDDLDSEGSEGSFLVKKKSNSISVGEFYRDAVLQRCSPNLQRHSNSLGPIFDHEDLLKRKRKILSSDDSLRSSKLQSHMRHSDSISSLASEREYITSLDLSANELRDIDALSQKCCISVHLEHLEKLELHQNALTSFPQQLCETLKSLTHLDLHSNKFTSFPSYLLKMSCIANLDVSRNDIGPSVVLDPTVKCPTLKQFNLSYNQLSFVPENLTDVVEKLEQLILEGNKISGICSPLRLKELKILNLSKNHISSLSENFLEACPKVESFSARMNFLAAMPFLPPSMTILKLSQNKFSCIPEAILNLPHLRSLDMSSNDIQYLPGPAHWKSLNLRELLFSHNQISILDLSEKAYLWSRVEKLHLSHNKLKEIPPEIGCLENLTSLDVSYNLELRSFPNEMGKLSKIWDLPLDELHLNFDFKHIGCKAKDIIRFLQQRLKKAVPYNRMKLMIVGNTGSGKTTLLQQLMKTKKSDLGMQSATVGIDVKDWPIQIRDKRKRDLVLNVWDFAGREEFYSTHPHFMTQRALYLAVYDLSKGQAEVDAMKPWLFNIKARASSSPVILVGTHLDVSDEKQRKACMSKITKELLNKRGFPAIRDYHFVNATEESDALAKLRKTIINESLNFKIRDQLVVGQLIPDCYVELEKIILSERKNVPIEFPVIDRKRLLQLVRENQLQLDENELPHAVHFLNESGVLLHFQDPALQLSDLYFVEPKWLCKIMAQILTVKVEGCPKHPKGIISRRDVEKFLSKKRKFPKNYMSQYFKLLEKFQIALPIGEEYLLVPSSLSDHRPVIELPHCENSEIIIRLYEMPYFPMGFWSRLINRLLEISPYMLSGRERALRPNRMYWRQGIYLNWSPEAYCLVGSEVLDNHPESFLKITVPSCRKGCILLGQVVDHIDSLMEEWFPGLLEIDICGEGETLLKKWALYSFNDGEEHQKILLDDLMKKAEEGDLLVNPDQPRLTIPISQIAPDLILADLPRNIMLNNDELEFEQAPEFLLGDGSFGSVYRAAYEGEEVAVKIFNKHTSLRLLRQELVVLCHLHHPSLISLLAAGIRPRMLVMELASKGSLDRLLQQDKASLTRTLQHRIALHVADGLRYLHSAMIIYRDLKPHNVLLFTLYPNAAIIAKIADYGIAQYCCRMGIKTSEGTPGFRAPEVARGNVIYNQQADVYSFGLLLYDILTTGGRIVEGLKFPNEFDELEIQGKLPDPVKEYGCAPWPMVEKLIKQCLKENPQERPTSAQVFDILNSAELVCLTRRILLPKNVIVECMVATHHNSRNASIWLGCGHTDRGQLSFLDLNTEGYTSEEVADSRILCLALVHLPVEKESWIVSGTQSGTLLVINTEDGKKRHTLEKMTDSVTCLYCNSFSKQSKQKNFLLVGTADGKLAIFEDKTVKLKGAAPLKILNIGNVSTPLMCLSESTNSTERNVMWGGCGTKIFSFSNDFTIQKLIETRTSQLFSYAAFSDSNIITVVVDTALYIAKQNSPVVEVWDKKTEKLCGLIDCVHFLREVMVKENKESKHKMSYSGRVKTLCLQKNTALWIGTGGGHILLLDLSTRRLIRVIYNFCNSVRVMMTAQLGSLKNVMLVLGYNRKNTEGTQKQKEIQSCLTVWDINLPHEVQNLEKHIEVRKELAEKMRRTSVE
T2 sequence (Q5S007 whole entry G2019S, the tested form may be a part): as the sequence (Q5S007 whole entry, the tested form may be a part) above, with G2019S counted along it
Macrophage colony-stimulating factor 1 receptor, sequence (P07333 whole entry): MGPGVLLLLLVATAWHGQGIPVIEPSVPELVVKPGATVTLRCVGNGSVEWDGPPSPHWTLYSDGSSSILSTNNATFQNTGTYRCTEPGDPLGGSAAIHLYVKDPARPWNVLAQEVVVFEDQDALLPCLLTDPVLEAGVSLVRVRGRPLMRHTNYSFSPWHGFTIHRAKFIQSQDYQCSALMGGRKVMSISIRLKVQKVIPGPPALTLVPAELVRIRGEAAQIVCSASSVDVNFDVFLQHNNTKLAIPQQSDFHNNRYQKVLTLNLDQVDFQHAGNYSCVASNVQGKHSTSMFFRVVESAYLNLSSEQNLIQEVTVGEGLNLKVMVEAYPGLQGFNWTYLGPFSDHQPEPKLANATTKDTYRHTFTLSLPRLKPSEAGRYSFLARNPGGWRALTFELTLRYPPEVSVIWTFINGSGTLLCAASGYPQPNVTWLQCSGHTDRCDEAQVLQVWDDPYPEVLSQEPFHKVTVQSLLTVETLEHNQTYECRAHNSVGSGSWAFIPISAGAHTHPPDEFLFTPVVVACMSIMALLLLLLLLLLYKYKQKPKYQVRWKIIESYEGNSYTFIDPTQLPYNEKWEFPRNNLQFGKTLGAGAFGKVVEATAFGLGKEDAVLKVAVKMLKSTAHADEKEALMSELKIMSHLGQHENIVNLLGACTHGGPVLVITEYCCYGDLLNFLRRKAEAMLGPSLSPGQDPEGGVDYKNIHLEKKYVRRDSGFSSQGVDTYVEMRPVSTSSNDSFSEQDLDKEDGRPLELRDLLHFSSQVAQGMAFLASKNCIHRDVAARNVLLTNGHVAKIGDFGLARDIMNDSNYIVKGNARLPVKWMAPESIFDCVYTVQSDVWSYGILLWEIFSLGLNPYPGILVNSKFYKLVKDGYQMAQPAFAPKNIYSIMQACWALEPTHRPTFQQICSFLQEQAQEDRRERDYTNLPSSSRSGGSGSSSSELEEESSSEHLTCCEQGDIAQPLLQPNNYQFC

As a reminder, the inhibition is the relative decrease from the control value, in per cent. The IC50 is the concentration at which inhibition is half-maximal. As for `CS(=O)(=O)c1ccc(-c2ccc3c(NC4CCC4)c(C(N)=O)nnc3c2)cc1`, the inhibition in series [1] was 66%; in series [4], -2%; in series [8], 3%. In addition, in series [2], the Kp at 5 min was 0.76. Moreover, the IC50 was below 0.04 µM in series [3], 0.127 µM in [5] and 0.019 µM in [6]. Also, in the series on Brain, the Drug uptake entry is recorded as “Active”. Further, the “inhibition (INH)” value in [7] is reported as “Active”. Besides, in the series on Mus musculus, the inhibition entry was “Active”.

By EC50 is commonly meant the concentration that produces a half-maximal response. For the compound `C[C@@H](Nc1c(C(N)=O)nnc2cc(-c3ccc(S(C)(=O)=O)cc3)ccc12)C1CC1`, the inhibition in series [1] was 91%; in [4] it was 0%. Also, the IC50 in series [3] was determined as 0.017 µM; in [5] it was 0.022 µM; in series [6] it was 0.007 µM; in [10], 0.001 µM. In addition, in series [9], the EC50 came out at 0.07 µM.

Take `CC(C)Nc1c(C(N)=O)cnc2cc(-c3ccc(S(C)(=O)=O)cc3)ccc12`: the inhibition in [1] is 100%; in series [4], 8%; in [8], 7%. Besides, the half-inhibitory concentration (IC50) in series [10] turned out to be 0.035 µM.

Turning to `CC(C)Nc1c(C(N)=O)nnc2cc(-c3ccncc3)ccc12`, the figures for the inhibition in series [4] and in [8] were 15% and 23%, respectively.

For `CC(C)Nc1c(C(N)=O)nnc2ccc(-c3cn[nH]c3)cc12`, the inhibition was determined as 100% in series [1], 40% in series [4] and 63% in series [8]. In addition, the EC50 in series [9] was found to be 0.109 µM. The values for the IC50 in series [6] and in [10] were 0.005 µM and 0.001 µM, respectively.

`CC(C)Nc1c(C(N)=O)nnc2ccc(-c3ccncc3)cc12`: the inhibition in series [1] was 99%; in series [4] it was 43%; in [8], 26%. The IC50 in [6] came to 0.066 µM.

`CC(C)Nc1c(C(N)=O)nnc2cc(N3CCOCC3)ccc12`: the inhibition in [1] is 42%; in series [4], 0%; in [8], -5%. Besides, the Kp at 5 min in series [2] was 11.4. The half-maximal inhibitory concentration (IC50) in series [3] came to 0.054 µM; in series [5] it was 0.022 µM; in series [6], 0.012 µM; in [10], 0.009 µM. In addition, the Drug uptake entry in the series with Brain was “Active”. Also, the “inhibition (INH)” value in series [7] is “Active”. For the same compound, in the series with Mus musculus, the inhibition entry is “Active”.
